Shown are actives, neighbours in structure and some others; about 2.5% of the full set was active somewhere.
GSTO1 inh – inhibitors of recombinant GSTO1, primary screen, counter-screen for RBBP9 inhibitor project, biochemical, fluorescence polarization; activity-based probe fluorescence polarization; inhibition, % at 5.96 µM; Glutathione S-transferase omega-1 (Homo sapiens), P78417; 300,000 tested, 1.1% active;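 active = inhibition above the campaign mean inhibition plus 3 SD, cut at about 35% in these data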;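 also: 0% = GSTO1-1 with DMSO and 100% = wells lacking GSTO1-1 enzyme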
Target sequence (P78417 whole entry, looked up): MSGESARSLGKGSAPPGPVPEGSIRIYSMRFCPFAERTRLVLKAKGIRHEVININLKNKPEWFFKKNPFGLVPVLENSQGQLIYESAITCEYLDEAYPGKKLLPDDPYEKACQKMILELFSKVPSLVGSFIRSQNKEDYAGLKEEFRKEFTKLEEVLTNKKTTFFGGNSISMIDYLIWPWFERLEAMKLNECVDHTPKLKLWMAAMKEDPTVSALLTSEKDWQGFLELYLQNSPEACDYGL
TDP2 inh – human TDP2 enzyme inhibitors, primary screen, biochemical, epi absorbance, recombinant enzyme; Tyrosyl-DNA phosphodiesterase 2 (Homo sapiens), O95551; AID 720702, 2013; inhibition, % at 12.8 µM; T5PNP hydrolysis, p-nitrophenol absorbance 415 nm; 370,000 tested, 0.34% active;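 active = inhibition above the mean of all tested compounds plus 3 SD, set per campaign, cut at about 25% in these data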;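 also: 0% = DMSO with enzyme and 100% = buffer with substrate but no TDP2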
Target sequence (O95551 whole entry, looked up): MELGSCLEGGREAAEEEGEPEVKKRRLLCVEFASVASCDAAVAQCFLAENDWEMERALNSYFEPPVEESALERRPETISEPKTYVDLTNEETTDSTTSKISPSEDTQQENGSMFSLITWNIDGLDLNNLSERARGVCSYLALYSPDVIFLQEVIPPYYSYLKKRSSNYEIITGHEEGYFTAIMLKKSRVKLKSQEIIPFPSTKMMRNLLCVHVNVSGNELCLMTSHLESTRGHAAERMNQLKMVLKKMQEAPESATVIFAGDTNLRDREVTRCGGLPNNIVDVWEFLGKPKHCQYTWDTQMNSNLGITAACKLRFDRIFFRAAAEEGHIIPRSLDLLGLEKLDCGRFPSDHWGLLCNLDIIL
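Assay system: recombinant human TDP2 / Reagent: T5PNP substrate at 5 mM, a TopII-DNA adduct mimic / Measured by: epi absorbance from released p-nitrophenol / Evaluation: % inhibition relative to enzyme-containing and enzyme-free wells / Control set: enzyme-free and DMSO wells / Replicates: each compound tested once, singlicate / Schedule: enzyme reaction with compound for 2 h at 37 °C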
PRMT1 inh – PRMT1 methyltransferase inhibitors, primary screen, biochemical, fluorescence polarization | Protein arginine N-methyltransferase 1 (Homo sapiens), Q99873 | recombinant PRMT1, activity-based probe fluorescence polarization | inhibition, % at 2.79 µM | 370,000 tested, 1.3% active;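 active = inhibition above about 21% made by adding two undisclosed values, limit read from the data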
eLon inh – inhibitors of E. coli Lon protease, primary screen, biochemical, fluorescence polarization | P0A9M0 | purified E. coli Lon protease | inhibition, % at 7.94 µM | 360,000 tested, 0.42% active; in the data active = inhibition above about 13%, passing the limit was not always enough;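 also: 0% = enzyme with probe and DMSO and 100% = no enzyme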
PAD4 inh – human PAD4 inhibitors, primary screen, biochemical, fluorescence polarization, 1536-well format; Protein-arginine deiminase type-4 (Homo sapiens), Q9UM07; AID 485272, 2010; recombinant PAD4, RCA probe fluorescence polarization; 330,000 tested, 0.41% active; inhibition, % at 6.36 µM;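 active = percent inhibition above a cutoff equal to the mean of all tested compounds plus 3 SD, cut at about 15% in these data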;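 also: 0% = PAD4 with RCA probe and DMSO and 100% = probe without PAD4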
eLon confirm – E. coli Lon protease inhibitor retest, confirmation, biochemical, fluorescence polarization. shares compounds with eLon inh. purified E. coli Lon. inhibition, % at 7.94 µM. 1,400 tested, 31% active; in the data active = inhibition above about 16%;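 also: 0% = enzyme with probe and DMSO and 100% = no enzyme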
Starred values were filed as active, the others as inactive; . = not tested or not shown; + = active, no number; ! = not active in a repeat.

SMILES	GSTO1 inh	TDP2 inh	PRMT1 inh	eLon inh	PAD4 inh	eLon confirm
COc1cccc(C2C3CN(C)CC=C3C(C#N)=C(N)C2(C#N)C#N)c1OC (centres undefined)	11	6	1	53*	6	16*
CCOc1nc(N2CCCCC2)nc(-n2cc(-c3ccccc3)nn2)n1	1	-11	-1	16*	0	-1
CC1CCCCC1NC(=O)COC(=O)c1c2c(nc3ccccc13)/C(=C/c1ccco1)CC2 (centres undefined)	18	6	16	-21	-1	.
CCOC(=O)c1c2c(c(=S)n(-c3ccccc3)c1N)CCC2	7	1	-1	24*	-6	-4
O=C(CCC1CCCC1)N1CCN(S(=O)(=O)c2ccc(Br)cc2)CC1	.	-15	-3	19*	-3	-2
CN(C)CCNc1oc(COc2ccc(Cl)cc2)nc1C#N	10	8	8	-1	0	.
Cc1ccc(NC2=CC(=O)CC(C)(C)C2)c(N)c1	-3	2	4	79*	-10	-13
COC(=O)CN1C(=O)C2(C(C#N)=C(N)Oc3n[nH]c(-c4cccs4)c32)c2ccccc21 (centres undefined)	9	6	-1	0	-10	.
O=C(COC(=O)C1CC(O)CN1S(=O)(=O)c1ccc(Cl)cc1)c1cccc(Cl)c1 (centres undefined)	4	10	2	72*	2	-19
CC1(OC(=O)C2CCCC2)C(=O)C=C2C=C3CCCN3C=C2C1=O (centres undefined)	21	.	.	.	-2	.
Cc1ccc(-c2c(C(=O)NC3CCCC3)oc(=O)c3ccccc23)cc1	.	-12	-7	.	.	.
O=C1OC(Nc2ncccn2)c2ccccc21 (centres undefined)	1	1	-3	-1	7	.
OCCC1CN(Cc2ccsc2)CCN1C1CCCC1 (centres undefined)	3	-6	-1	20*	-1	3
C[C@@H]1COc2cc(Br)ccc2S(=O)(=O)N1Cc1cn(CCC2OCCO2)nn1	.	9	-1	.	.	.
Cc1ccccc1C#N	.	-7	-4	7	-2	.
Oc1c(Cl)cc(Cl)cc1C=Nc1ccc(N2CCOCC2)cc1	18	22	4	0	-5	.
CC(=O)c1ccc2c(c1)C1C=CCC1C(C(=O)O)N2 (centres undefined)	.	12	71*	38*	.	22*
O=C(NC1CCCCC1)NC1CCN(C(=S)NCc2ccco2)CC1	-3	7	0	-6	-1	.
COc1ccc(CN2CN3Cc4cc(F)ccc4C3CS2(=O)=O)cc1 (centres undefined)	.	5	-4	.	.	.
CCOc1ccc(NC(=O)NCC2CCN(c3ccc(OC)cc3)C2)cc1 (centres undefined)	9	13	3	23*	-2	-10
COC(=O)CCCC1=CC2=C(c3ccccc3)C(=O)C(C)(OC(=O)C3CCCC3)C(=O)C2=CN1CCN1CCOCC1 (centres undefined)	19	-9	3	84*	-17	24*
COc1ccc(OC)c(NC(=O)Cc2nn(C)c(=O)c3ccccc23)c1	0	2	0	16*	1	-2
O=C(CN(Cc1ccco1)S(=O)(=O)c1cccs1)Nc1ccccc1C(F)(F)F	-3	5	3	17*	-1	-1
CC(C)[C@@H]1NC(=O)[C@H]2C[C@@]3(c4ccccc4)c4ccccc4N[C@H]3N2C1=O	.	4	-4	.	.	.
C/C(N)=C(/C#N)C(=O)COC(=O)C1Cc2ccccc2CN1S(C)(=O)=O (centres undefined)	0	1	-1	16*!	-1	2
SMILES	GSTO1 inh	TDP2 inh	PRMT1 inh	eLon inh	PAD4 inh	eLon confirm
O=C1CCC(C(=O)N2CCCC(C(=O)c3ccc4ccccc4c3)C2)=NN1 (centres undefined)	3	-3	-1	13*	-5	-7
C=CCOC(=O)C1=C(C)N=c2sc(=C3C(=O)N(CC(=O)O)c4ccccc43)c(=O)n2C1c1ccc(OC)cc1 (centres undefined)	.	14	5	.	.	.
Cn1c(=O)c2[nH]c(-c3ccccc3Cl)c(O)c2n(C)c1=O	5	-7	13	139*	-2	13
O=C(CSc1nc2ccccc2c(=O)n1-c1ccc(Cl)cc1)NNC(=S)Nc1ccccc1	.	8	5	.	.	.
Cn1c2ccccc2c(=O)c2ccc(NCCc3cccs3)cc21	.	3	5	92*	-2	23*
Cc1ccc(CN2CCN(/N=C/c3ccc(C(=O)O)cc3)CC2)cc1	2	-9	0	-4	5	.
CCCCc1nc(NCCNC(=O)c2ccccc2)c(C#N)c2c1CSC(C)(C)C2	-30	-6	0	12*	-4	-1
C[C@@H]1OC(C2CCCCC2)N(C)[C@H]2C[C@H]3c4[nH]c5c(-c6ccccc6)cccc5c4CCN3C(=O)[C@@H]12 (some centres undefined)	.	-2	-1	.	.	.
O=C(N/N=C/c1ccccc1)C(=O)N/N=C/c1ccccc1	5	4	-2	20*	5	3
COc1ccc(CCn2c(C)cc(C(=O)CSc3nnc(N)s3)c2C)cc1	-3	.	.	-2	-4	.
COc1ccc(C2Nc3ccccc3NC3=C2C(=O)CC(C)(C)C3)cc1OC (centres undefined)	7	19	0	-3	2	.
CC(C)c1cc(Cn2c3ccccc3c(=O)n2C(C)Cn2cc(CCc3ccccc3)nn2)on1 (centres undefined)	.	0	1	.	.	.
CC(=O)c1ccc(NC(=O)CN2C(=O)NC3(CCc4ccccc43)C2=O)cc1 (centres undefined)	.	0	-2	19*	2	-1
CCC(=O)N(CCc1ccccc1)Cc1cc2cc3c(cc2[nH]c1=O)OCO3	4	8	-2	-6	-5	.
O=C(c1cccc(Cl)c1)N1CCN(c2ccnc3cc(Cl)ccc23)CC1	.	3	0	.	.	.
CCOc1ccccc1OCC(=O)Nc1cccc(S(=O)(=O)N2CCCCCC2)c1	-1	-7	1	60*	-1	-6
COC(=O)C1CN(C2CCCC2)CCS(=O)(=O)N1Cc1cn(Cc2ccc(F)cc2)nn1 (centres undefined)	.	-8	-4	.	.	.
Cc1ccc(S(=O)(=O)N2CN(Cc3ccco3)c3nc4ccccc4nc32)cc1C	9	11	8	15*	2	-7
CCC1CCCCN1S(=O)(=O)c1ccc2c(c1)CCN2C(=O)C1CCC1 (centres undefined)	8	-4	0	-13	-4	.
CC(=O)CC[C@H]1CC[C@]2(CCCN(Cc3nccn3C)C2)O1	.	-3	4	.	.	.
COc1ccccc1CN1CC(C(=O)NCc2cc(C)on2)CCC1=O (centres undefined)	1	-5	2	-3	1	.
O=c1[nH]c(=S)[nH]c2c1C(c1ccc(Br)cc1)c1c([nH]c(=S)[nH]c1=O)O2	-236	53*	45*	32*	-23	-49
Cc1c[nH]c2cccc(-c3cc4ccccc4o3)c12	.	-6	-6	.	.	.
O=C(c1ccccc1)c1c2c(cc3sc4ccccc4[n+]13)-c1cccc3cccc-2c13	-46	-4	9	+	-52	+
Cc1ccc(S(=O)(=O)N2CCn3cccc3C2C)cc1 (centres undefined)	.	-3	5	21*	2	-5

Source: PubChem BioAssay
